Experimental data published in PubChem BioAssay.
Active and inactive are the calls of the source.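 Rule for the calls, unless noted: active = NADPH fluorescence slope more negative than the mean of all samples by about 3 SD, 99.7% confidence; inactive = the rest.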

Legend:
[1] = inhibitors of TNFa-induced NFkB p65 translocation, primary screen, imaging, HUVEC, MLSMR starter and 10KST1 sets (AID 438;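 active = inhibition above 20% together with a positive visual image hit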;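 note: compound added about 3h40 before a 20 min TNFalpha stimulation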;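 for inhibition: signal is the nuclear over cytoplasmic p65 intensity ratio per well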); conditions: HUVEC TNFa-induced p65 nuclear translocation; cell count: measured here: nuclei count (cytotoxicity indicator), at 2.08 µM; inhibition: at 2 µM, stronger effect = higher value, 0% TNFa-plus-vehicle, 100% no-TNFa wells
[2] = reduction of polyQ htt aggregates in cells – imaging, exon1htt(103Q)mCFP cells, high-content imaging, primary screen (AID 483;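 active = visual image review flags a hit and inhibition of aggregation exceeds 20%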;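 note: compound exposure lasted 3 days before fixation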;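 for nuclei count: percent of the per-plate median nuclei count of sample wells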); conditions: exon1htt(103Q)mCFP cell line, aggregate imaging, at 2 µM; inhibition of aggregation: stronger effect = higher value; nuclei count: measured here: cell count, toxicity
[3] = endothelial E-selectin expression blockers – imaging, HUVEC, immunofluorescence, MLSMR starter and 10KST1 sets, primary screen (AID 487;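 active = visually confirmed hit in the image check and inhibition above 20%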;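 for inhibition: signal is fraction of cell area covered by stained E-selectin grains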;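 for nuclei count: 100% = median nuclei count of all wells on the same plate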); conditions: HUVEC TNFalpha-induced E-selectin immunofluorescence imaging, at 2 µM; inhibition: stronger effect = higher value; nuclei count: measured here: cell number, toxicity
[4] = target: Voltage-gated potassium channel subunit beta-2 (Rattus norvegicus) (UniProt P62483); assay: inhibitors of rat Kvbeta2 reductase activity – biochemical, NADPH fluorescence, primary screen (AID 622;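 active = fluorescence slope higher than the sample average by over 3 SD, cut at about -0.22 in these data, passing the limit was not always enough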;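 note: slope of raw intensity against log time taken from 70 to 1610 s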); conditions: recombinant KvBeta, 4-cyanobenzaldehyde reduction, at 10 µM, stronger effect = higher value
Sequence of Voltage-gated potassium channel subunit beta-2 (Rattus norvegicus) (P62483 whole entry, looked up): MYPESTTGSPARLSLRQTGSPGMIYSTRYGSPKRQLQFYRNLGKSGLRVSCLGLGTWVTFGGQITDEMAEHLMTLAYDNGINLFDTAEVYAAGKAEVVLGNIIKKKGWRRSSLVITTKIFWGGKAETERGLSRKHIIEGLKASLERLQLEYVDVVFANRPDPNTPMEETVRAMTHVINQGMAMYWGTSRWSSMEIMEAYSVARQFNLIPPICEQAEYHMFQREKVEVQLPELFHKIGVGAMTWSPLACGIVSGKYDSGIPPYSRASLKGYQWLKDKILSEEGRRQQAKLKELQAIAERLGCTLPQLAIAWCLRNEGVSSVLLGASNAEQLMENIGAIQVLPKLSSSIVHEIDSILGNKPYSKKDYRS

[5] = target: Voltage-gated potassium channel subunit beta-2 (Rattus norvegicus) (UniProt P62483); assay: enhancers of rat Kvbeta2 NADPH turnover – biochemical, NADPH fluorescence, primary screen (AID 623); conditions: Recombinant KvBeta, NADPH fluorescence decrease slope, 10 min; at 10 µM; stronger effect = lower value;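 note: fluorescence intensity change per second fitted from 20 to 320 s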
[6] = target: Muscarinic acetylcholine receptor M4 (Homo sapiens) (UniProt P08173); assay: M4-linked GIRK flux change, two-sided – cell-based, HEK293 M4/GIRK, thallium flux, BTC-AM, M4 allosteric agonist project, primary screen (AID 625;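 active = fluorescence slope after compound addition differing from the mean of all tested samples at 99.7% confidence, mostly higher but some lower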;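 note: thallium influx through GIRK channels coupled to M4 in HEK293 cells with BTC-AM dye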); conditions: at 10 µM, actives lie on both sides
Sequence of Muscarinic acetylcholine receptor M4 (Homo sapiens) (P08173 whole entry, looked up): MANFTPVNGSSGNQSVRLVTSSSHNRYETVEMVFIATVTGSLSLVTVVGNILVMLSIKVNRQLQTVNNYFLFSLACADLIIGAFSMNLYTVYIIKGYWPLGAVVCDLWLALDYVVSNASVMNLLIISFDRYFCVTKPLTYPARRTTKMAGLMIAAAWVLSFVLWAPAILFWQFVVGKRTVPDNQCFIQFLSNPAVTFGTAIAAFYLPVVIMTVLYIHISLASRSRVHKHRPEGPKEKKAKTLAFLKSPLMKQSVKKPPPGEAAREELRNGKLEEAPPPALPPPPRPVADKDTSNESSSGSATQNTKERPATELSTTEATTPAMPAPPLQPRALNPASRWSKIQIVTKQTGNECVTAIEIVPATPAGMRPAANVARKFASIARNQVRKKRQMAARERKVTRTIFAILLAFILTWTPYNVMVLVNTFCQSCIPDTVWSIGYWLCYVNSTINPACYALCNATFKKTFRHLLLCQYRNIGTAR
In short: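 Assay system: HEK293 cells with M4 receptor and GIRK channels / Controls: carbachol and DMSO controls / Schedule: 1 h dye loading, 2 min kinetic read / Technique: kinetic fluorescence with BTC-AM dye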

[7] = blockers of RIG-like receptor reporter activation – cell-based, Sendai virus stimulus, luciferase, 10K MLSCN set, TLR/RLR signaling modifier project, primary screen (AID 602276;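 active = inhibition at or above 50% at 10 µM; inactive = inhibition below 50%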;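 note: firefly luciferase from ISG56 promoter only with Renilla not read in this screen; 0% = Sendai virus plus DMSO and 100% = medium plus DMSO without virus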); conditions: HEK293 RL24 IRF3 luciferase reporter, at 10 µM, stronger effect = higher value
[8] = TLR3 IRF3 reporter activation blockers – cell-based, poly I:C stimulus, luciferase, 10K MLSCN set, primary screen (AID 602277;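 active = inhibition of the reporter signal at or above 50%; inactive = inhibition below 50%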); conditions: HEK293-TLR3 RL24 IRF3 luciferase reporter, at 10 µM, stronger effect = higher value

Row | Compound | cell count [1] | inhibition [1] | inhibition of aggregation [2] | nuclei count [2] | inhibition [3] | nuclei count [3] | fluorescence slope [4] | NADPH fluorescence slope [5] | fluorescence slope [6] | inhibition [7] | inhibition [8]
1 | COC(=O)CN1C(=O)C2(C(C#N)=C(N)Oc3c2c(C)nn3-c2ccccc2)c2ccccc21 (stereo not drawn) | 668 | -24.1% (inactive) | 5% (inactive) | 97.4% | 18.6% (inactive) | 97.4% | -0.475 (inactive) | -6.6e-05 (inactive) | 0.0047 (inactive) | 16.1% (inactive) | 19.7% (inactive)
2 | O=C(CN1C(=O)c2ccccc2C1=O)NCC1COc2ccccc2O1 (stereo not drawn) | 403 | -0.8% (inactive) | 12.6% (inactive) | 101% | 50.3% (inactive) | 75.3% | -0.477 (inactive) | 9.2e-05 (inactive) | 0.00703 (inactive) | -12.5% (inactive) | -10.2% (inactive)
3 | CC1CCN(CCCNC(=O)c2cn(C)c3ccc(S(=O)(=O)N4CCCC4)cc3c2=O)CC1 | 515 | 1.8% (inactive) | 0% (inactive) | 93.4% | 18.8% (inactive) | 61.5% | -0.321 (inactive) | -5.9e-05 (inactive) | 0.00713 (inactive) | 3.75% (inactive) | 21.7% (inactive)
4 | CN(C)Cc1c(O)ccc2oc(Cc3ccccc3)cc12 | 676 | -9.1% (inactive) | 14.8% (inactive) | 65.8% | -12.9% (inactive) | 104% | -0.533 (inactive) | -6.9e-06 (inactive) | 0.00447 (inactive) | 22.6% (inactive) | 22.2% (inactive)
5 | CCOC(=O)CN(C)Cc1c[nH]c2ccccc12 | 442 | -2.2% (inactive) | -15.3% (inactive) | 93.9% | 17.6% (inactive) | 78.5% | -0.426 (inactive) | -4.3e-05 (inactive) | 0.00441 (inactive) | 27.3% (inactive) | 36.9% (inactive)
6 | Cn1ccnc1C(O)c1ccco1 (stereo not drawn) | 722 | 3.3% (inactive) | -15.7% (inactive) | 97.2% | -146% (inactive) | 129% | -0.422 (inactive) | 2.5e-05 (inactive) | 0.00477 (inactive) | 15.2% (inactive) | 13.2% (inactive)
7 | Cc1cnn(C(=S)NCc2ccco2)c1 | 465 | -13.6% (inactive) | 17.2% (inactive) | 94.5% | -15.2% (inactive) | 99.9% | -0.49 (inactive) | -3.2e-05 (inactive) | 0.0043 (inactive) | 6.4% (inactive) | 1.55% (inactive)
8 | O=C(Cn1c(=O)[nH]c2ccsc2c1=O)NC1CCCCCC1 | 468 | -0.7% (inactive) | 19.2% (inactive) | 104% | 13.2% (inactive) | 107% | -0.26 (inactive) | -3.5e-06 (inactive) | 0.0062 (inactive) | 17.6% (inactive) | 9.21% (inactive)
9 | CC1(C)Cc2nc3oc4c(N(CCO)Cc5ccccc5)ncnc4c3cc2CO1 | 558 | 6.7% (inactive) | -1.1% (inactive) | 101% | -29.7% (inactive) | 122% | -0.27 (inactive) | -1.6e-05 (inactive) | 0.0057 (inactive) | -1.42% (inactive) | 5.17% (inactive)
10 | Cc1c(C(=O)O)oc2ccc(S(=O)(=O)NCc3ccccc3)cc12 | 675 | -4.8% (inactive) | 21.7% (inactive) | 108% | -38.4% (inactive) | 110% | -0.432 (inactive) | 4.7e-05 (inactive) | 0.00586 (inactive) | -0.0664% (inactive) | 11.8% (inactive)
11 | COc1ccc2c(c1)CCc1c(C(=O)N3CCCc4ccccc43)noc1-2 | 419 | -4.5% (inactive) | 17.4% (inactive) | 69.7% | -32.7% (inactive) | 108% | -0.459 (inactive) | -0.000351 (inactive) | 0.00416 (inactive) | -24% (inactive) | -75% (inactive)
12 | CCOC(=O)Nc1cc(OCC)c(NC(=O)C2CC2)cc1OCC | 589 | -12.9% (inactive) | -15% (inactive) | 117% | -52.7% (inactive) | 119% | -0.439 (inactive) | -4.7e-05 (inactive) | 0.00711 (inactive) | 3.59% (inactive) | 11.8% (inactive)
13 | O=C(Nc1ccc(Cl)c(Cl)c1)Nc1cc(C(=O)N2CCOCC2)ccc1N1CCCCC1 | 580 | -17.7% (inactive) | -5.4% (inactive) | 114% | -44.8% (inactive) | 114% | -0.441 (inactive) | -7.7e-06 (inactive) | 0.00555 (inactive) | 13.7% (inactive) | 13.1% (inactive)
14 | Nc1nnc(SCC(=O)N2CCc3ccccc32)n1-c1ccccc1 | 449 | -3.6% (inactive) | -2% (inactive) | 94.9% | -79.9% (inactive) | 111% | -0.542 (inactive) | -4.3e-05 (inactive) | 0.00439 (inactive) | 17.7% (inactive) | 27.2% (inactive)
15 | Cc1ccc(C(=O)Nc2ccc3c(c2)OCO3)o1 | 466 | 0% (inactive) | -13.9% (inactive) | 106% | -17.5% (inactive) | 121% | -0.603 (inactive) | -2.2e-05 (inactive) | 0.00576 (inactive) | -40.3% (inactive) | -49.6% (inactive)
16 | C[N+]1=C2CCCCCN2C(O)(c2ccccc2)C1 (stereo not drawn) | 546 | -3% (inactive) | 6.3% (inactive) | 110% | -1.4% (inactive) | 130% | -0.56 (inactive) | -3.1e-05 (inactive) | 0.00533 (inactive) | 12.5% (inactive) | 17.2% (inactive)
17 | CC(C)c1ccc(NC(=O)C2CC(=O)N(C(C)C)C2)cc1 (stereo not drawn) | 232 | -2.3% (inactive) | 21% (inactive) | 81.7% | -44.3% (inactive) | 108% | -0.558 (inactive) | -6.2e-05 (inactive) | 0.0102 (inactive) | 12.8% (inactive) | -37.1% (inactive)
18 | O=C(CSc1nnc(Cn2cnc3ccccc32)o1)c1ccccc1 | 672 | 3% (inactive) | -1.5% (inactive) | 92.9% | 82.5% (inactive) | 52% | -0.464 (inactive) | -3.7e-05 (inactive) | 0.00662 (inactive) | 7.52% (inactive) | -3.02% (inactive)
19 | CC(=O)Nc1ccc(S(=O)(=O)N2CCN(Cc3ccncc3)CC2)cc1 | 679 | -5.8% (inactive) | -14% (inactive) | 123% | -26.1% (inactive) | 126% | -0.451 (inactive) | -3.2e-05 (inactive) | 0.00451 (inactive) | 18.9% (inactive) | 16.4% (inactive)
20 | COc1ccc(NC(=O)CCNC(=O)Cn2ccc3ccccc3c2=O)c(OC)c1 | 707 | -8.4% (inactive) | 22.3% (inactive) | 101% | -39.3% (inactive) | 115% | -0.331 (inactive) | -5.9e-05 (inactive) | 0.00839 (inactive) | 14.4% (inactive) | 15.6% (inactive)
21 | C=CCn1c(COc2ccccc2F)nnc1SCC(=O)N1CC(=O)Nc2ccccc21 | 390 | -23.5% (inactive) | 28% (inactive) | 100% | 4% (inactive) | 121% | -0.355 (inactive) | 2.1e-06 (inactive) | 0.00612 (inactive) | -13.7% (inactive) | -13.8% (inactive)
22 | O=C(O)C1C2CCC(C2)C1C(=O)NCCCn1ccnc1 (stereo not drawn) | 486 | 0% (inactive) | 18.3% (inactive) | 72.3% | 65.4% (active) | 65.1% | -0.491 (inactive) | -8.2e-05 (inactive) | 0.0041 (inactive) | -12.1% (inactive) | -16.7% (inactive)
23 | NC(=O)c1c(-c2ccccc2)oc2ccc(O)cc12 | 380 | -4.7% (inactive) | 11.1% (inactive) | 103% | -104% (inactive) | 92.8% | -0.532 (inactive) | -1.2e-05 (inactive) | 0.00463 (inactive) | -8.7% (inactive) | -13.7% (inactive)
24 | CCN(CCCNC(=O)c1cn(CC)c2ccc(S(=O)(=O)N(C)C)cc2c1=O)c1cccc(C)c1 | 587 | -12.9% (inactive) | 23.2% (inactive) | 106% | -62.7% (inactive) | 116% | -0.475 (inactive) | 8.6e-05 (inactive) | 0.00589 (inactive) | 5.55% (inactive) | 3.96% (inactive)
25 | C/C(N)=C(\C#N)C(=O)NCCc1ccccn1 | 326 | -1.7% (inactive) | -11.6% (inactive) | 106% | -26.9% (inactive) | 102% | -0.613 (inactive) | 2e-05 (inactive) | 0.00369 (inactive) | 7.83% (inactive) | 13.8% (inactive)
26 | CC1(C)CC(=O)c2cnc(NC(=O)CSc3nc4ccccc4o3)nc2C1 | 257 | -5.5% (inactive) | -24.6% (inactive) | 87.1% | -79.9% (inactive) | 107% | -0.294 (inactive) | -1.5e-05 (inactive) | 0.00793 (inactive) | -3.99% (inactive) | 20% (inactive)
27 | Nc1nnc(SCCOc2ccccc2)s1 | 417 | -0.9% (inactive) | 2.2% (inactive) | 108% | -70% (inactive) | 98.8% | -0.535 (inactive) | -1.2e-05 (inactive) | 0.00525 (inactive) | -8.16% (inactive) | -14% (inactive)
28 | Cc1nn(-c2ccc(F)cc2)c2sc(C(=O)OCC(=O)N3CCC(C)CC3)cc12 | 359 | -4.2% (inactive) | -8.8% (inactive) | 95.7% | 0.8% (inactive) | 106% | -0.514 (inactive) | -3.9e-05 (inactive) | 0.00495 (inactive) | -2.34% (inactive) | -1.01% (inactive)
